Experimental data reported in ChEMBL document CHEMBL5030509, “A Crowding Barrier to Protein Inhibition in Colloidal Aggregates” (J Med Chem, 2021).
The source made the active and inactive calls. No cut-off for these calls is given here.

Key:
Bacteria [1] = test: Inhibition of bacterial AmpC beta-lactamase assessed as time reach to 90% inhibition in presence of preloaded MDH
Procedure, shortened: (§1)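 AmpC activity with 70 μM CENTA, read at 405 nm for 150 s, in 50 mM KPi pH 7 at room temperature. For preloading, the aggregator was incubated 5 min with MDH before AmpC was added and incubated for varying times. % activity is relative to an aggregator-free rate control. T90 is the time to 10% activity.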

Bacteria [2] = test: Inhibition of bacterial AmpC beta-lactamase at 10 uM using 2 nM of enzyme preincubated for 5 mins followed by CENTA chromogenic substrate addition by spectrophotometric assay relative to control
Procedure, shortened: (§2)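 AmpC β-lactamase mixed with colloidal aggregator in 50 mM KPi pH 7 at room temperature, mixed by pipetting, incubated 30 s–15 min. Then 70 μM CENTA added and absorbance followed at 405 nm for 150 s. % activity is the initial rate relative to an aggregator-free control. T90 is the incubation time to reach 10% activity.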

Bacteria [3] = test: Inhibition of bacterial AmpC beta-lactamase at 10 uM of 10 nM of enzyme preincubated for 5 min followed by CENTA chromogenic substrate addition by spectrophotometric assay relative to control; set-up: scale not given: the % may be the effect or the level left; procedure, shortened: as §2
Bacteria [4] = test: Inhibition of bacterial AmpC beta-lactamase at 10 uM using 2 nM of enzyme preincubated for 30 sec followed by CENTA chromogenic substrate addition by spectrophotometric assay relative to control; procedure, shortened: as §2
Escherichia coli = test: Inhibition of Escherichia coli beta galactosidase using ortho-nitrophenyl-beta-galactoside as substrate
Procedure, shortened: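 E. coli β-galactosidase (overproducer) mixed with colloidal aggregator in 50 mM KPi pH 7, incubated 30 s–15 min at room temperature; reaction started with 300 μM ortho-nitrophenyl-β-galactoside and followed at 320 nm for 150 s. Initial rate divided by that of an aggregator-free control gives % activity.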

Bacteria [5] = test: Inhibition of bacterial AmpC beta-lactamase at 5 uM preincubated for 1 min followed by CENTA chromogenic substrate addition by spectrophotometric method relative to control; procedure, shortened: as §2
Bacteria [6] = test: Inhibition of bacterial AmpC beta-lactamase at 10 uM using 10 nM of enzyme preincubated for 30 sec followed by CENTA chromogenic substrate addition by spectrophotometric assay relative to control; procedure, shortened: as §2
[7] = target: T1, Malate dehydrogenase, mitochondrial (Homo sapiens) (UniProt P40926); test: Inhibition of preloaded MDH (unknown origin) preincubated for 30 sec in presence of preloaded AmpC
T1 sequence (whole entry): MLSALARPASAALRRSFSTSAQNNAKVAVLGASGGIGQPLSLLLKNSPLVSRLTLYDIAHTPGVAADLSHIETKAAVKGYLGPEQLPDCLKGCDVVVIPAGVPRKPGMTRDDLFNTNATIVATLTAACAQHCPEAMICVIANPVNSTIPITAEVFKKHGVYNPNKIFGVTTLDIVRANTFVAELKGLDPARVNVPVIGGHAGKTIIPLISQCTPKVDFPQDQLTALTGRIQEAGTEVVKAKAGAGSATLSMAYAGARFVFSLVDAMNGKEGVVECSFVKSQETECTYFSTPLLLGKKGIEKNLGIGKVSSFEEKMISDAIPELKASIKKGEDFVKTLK
Procedure, shortened: (§3)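 Porcine heart MDH assay: 200 μM nicotinamide adenine dinucleotide plus 200 μM oxaloacetate, read at 340 nm for 150 s, in 50 mM KPi pH 7 at room temperature. For preloading, the aggregator was first incubated 5 min with AmpC, then MDH was added and incubated for varying times. % activity is relative to an aggregator-free control.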

Bacteria [8] = test: Inhibition of bacterial AmpC beta-lactamase assessed as time reach to 90% inhibition in absence of preloaded MDH; procedure, shortened: as §1
Bacteria [9] = test: Inhibition of bacterial AmpC beta-lactamase preincubated for 30 sec in absence of preloaded MDH relative to control; settings: concentration not given here; procedure, shortened: as §1
Bacteria [10] = test: Inhibition of bacterial AmpC beta-lactamase preincubated for 30 sec in presence of preloaded MDH relative to control; settings: concentration not given here; procedure, shortened: as §1
Bacteria [11] = test: Inhibition of bacterial AmpC beta-lactamase at 5 uM preincubated for 5 min followed by CENTA chromogenic substrate addition by spectrophotometric method relative to control; procedure, shortened: as §2
[12] = target: T1, Malate dehydrogenase, mitochondrial (Homo sapiens); test: Inhibition of preloaded MDH (unknown origin) preincubated for 30 sec in absence of preloaded AmpC; procedure, shortened: as §3
[13] = target: T1, Malate dehydrogenase, mitochondrial (Homo sapiens); test: Inhibition of malate dehydrogenase (unknown origin) assessed as time to reach 90% inhibition pretreated with 50 mM KPi for 15 mins followed by nicotinamide adenine dinucleotide addition measured every 150 sec by spectrophotometric method; settings: dose 5.0 mM, in the assay text read “5 mM KPi” for “50 mM KPi”
Procedure, shortened: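 Porcine heart MDH mixed with colloidal aggregator in 50 mM KPi pH 7 at room temperature, incubated 30 s–15 min. Reaction started with 200 μM NADH and 200 μM oxaloacetic acid, followed at 340 nm for 150 s. Initial rate relative to an aggregator-free control gives % activity. T90 is the incubation time to 10% activity.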

Bacteria [14] = test: Inhibition of bacterial AmpC beta-lactamase at 5 uM preincubated for 2 mins followed by CENTA chromogenic substrate addition by spectrophotometric method relative to control; procedure, shortened: as §2

**Q.** With `CNC(=O)c1cc(Oc2ccc(NC(=O)Nc3ccc(Cl)c(C(F)(F)F)c3)cc2)ccn1` as the compound, how does the TIME (Bacteria [1]) read?
**A.** 0.0833 h

**Q.** What about the inhibition (Bacteria [2]) of the same compound?
**A.** 100%

**Q.** And the Activity (Bacteria [3])?
**A.** 20%

**Q.** What about the inhibition (Bacteria [4]) of the same compound?
**A.** 67%

**Q.** What about the inhibition (Escherichia coli) of the same compound?
**A.** Active

**Q.** And the inhibition (Bacteria [5])?
**A.** 40%

**Q.** What about the inhibition (Bacteria [6]) of the same compound?
**A.** 40%

**Q.** What about the inhibition [7] of the same compound?
**A.** Active

**Q.** What about the TIME (Bacteria [8]) of the same compound?
**A.** 0.0167 h

**Q.** What about the inhibition (Bacteria [9]) of the same compound?
**A.** 80%

**Q.** And the inhibition (Bacteria [10])?
**A.** 45%

**Q.** What about the inhibition (Bacteria [11]) of the same compound?
**A.** 100%

**Q.** What about the inhibition [12] of the same compound?
**A.** Active

**Q.** And the TIME [13]?
**A.** > 0.25 h

**Q.** What about the inhibition (Bacteria [14]) of the same compound?
**A.** 80%
